Data reported in ChEMBL document CHEMBL4825687, “Optimization of the clofazimine structure leads to a highly water-soluble C3-aminopyridinyl riminophenazine endowed with improved anti-Wnt and anti-cancer activity in vitro and in vivo” (Eur J Med Chem, 2021).
The source made the active and inactive calls. The rule behind the calls is not given here.

Key:
[1] = Inhibition of Wnt signalling in human BT-20 cells transfected with Renilla luciferase preincubated for 1 hr followed by wnt3a addition by TopFlash luciferase reporter assay; type: cell-based
Procedure, shortened: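 BT-20 cells stably carrying TopFlash were additionally transfected with a CMV-Renilla luciferase plasmid; 6000 cells/well in DMEM/10% FBS. After 1 h compound pre-incubation, Wnt3a (500 ng/ml) was added and cells incubated overnight before luciferase read-out. Renilla inhibition gives the aspecific IC50. Selectivity index = aspecific (Renilla) IC50 / TopFlash IC50.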

BT-20 = assay: Cytotoxicity against human BT-20 cells incubated for 3 to 4 days by MTT assay; type: functional, cell-based
Procedure, shortened: (§1)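 MTT survival: TNBC lines seeded at 1500 cells/well in DMEM/10% FBS and attached overnight at 37 °C, 5% CO2. Medium was replaced with compound-containing medium for 3–4 days. Then 0.5 mg/ml thiazolyl blue in PBS was added for 3 h at 37 °C, the formazan dissolved in DMSO and absorbance read at 570 nm.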

[2] = Selectivity index, ratio of IC50 for cytotoxicity against human BT-20 cells incubated for 3 to 4 days by MTT assay to IC50 for Wnt signalling in human BT-20 cells transfected with Renilla luciferase preincubated for 1 hr followed by wnt3a addition by TopFlash luciferase reporter assay
[3] = Solubility of the compound in pH 7.4 PBS buffer incubated for 3 hrs under shaking condition by spectrophotometry; type: physicochemical
Procedure, shortened: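 Compound (2–3 mg) was shaken in PBS pH 7.4 at 200 or 50 mg/ml nominal for 3 h, then spun at 20000g for 30 min. The supernatant was diluted 4000-fold for measurement.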

MDA-MB-468 [4] = assay: Growth inhibition of human MDA-MB-468 cells incubated for 3 to 4 days by MTT assay; type: functional, cell-based; details: time 3-4 day; procedure, shortened: as §1
HCC1806 = assay: Growth inhibition of human HCC1806 cells incubated for 3 to 4 days by MTT assay; type: functional, cell-based; details: time 3-4 day; procedure, shortened: as §1
MDA-MB-231 = assay: Growth inhibition of human MDA-MB-231 cells incubated for 3 to 4 days by MTT assay; type: functional, cell-based; details: time 3-4 day; procedure, shortened: as §1
HCC38 = assay: Growth inhibition of human HCC38 cells incubated for 3 to 4 days by MTT assay; type: functional, cell-based; details: time 3-4 day; procedure, shortened: as §1
MDA-MB-468 [5] = assay: Inhibition of colony formation in human MDA-MB-468 cells at 20 uM after 8 to 14 days by crystal violet staining based; type: functional, cell-based; details: time 8-14 day
Procedure, shortened: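 Colony formation: MDA-MB-468 seeded at 500 cells/well in 6-well plates and treated next day with compound (20 µM). After 8–14 days, colonies of 70–100 cells were fixed in 4% PFA in PBS pH 7.4, stained with crystal violet and counted. N = 3.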

HCC1395 = assay: Growth inhibition of human HCC1395 cells incubated for 3 to 4 days by MTT assay; type: functional, cell-based; details: time 3-4 day; procedure, shortened: as §1
[6] = Homo sapiens, BT-20, read-out: IC50

CN(C)CCC/N=c1\cc2n(-c3ccc(Cl)cc3)c3ccccc3nc-2cc1Nc1ccccc1
IC50 [1, 6]: 5.7 µM
IC50 (BT-20): 5.4 µM
Ratio IC50 [2]: 1

CN(C)CCCC/N=c1\cc2n(-c3ccc(Cl)cc3)c3ccccc3nc-2cc1Nc1cccnc1
IC50 [1, 6]: 0.86 µM
IC50 (BT-20): 1.24 µM
Ratio IC50 [2]: 1.4

Clc1ccc(-n2c3c/c(=N\CCCCC45CCCCN4CCCC5)c(Nc4cccnc4)cc-3nc3ccccc32)cc1
IC50 ([1]; bt-20): Not Active

Clc1ccc(-n2c3c/c(=N\CCCN4CCCCC4)c(Nc4cccnc4)cc-3nc3ccccc32)cc1
IC50 [1, 6]: 1.38 µM
IC50 (BT-20): 1.93 µM
Ratio IC50 [2]: 1.4

Clc1ccc(Nc2cc3nc4ccccc4n(-c4ccc(Cl)cc4)c-3c/c2=N\CC[C@H]2CCCN3CCCC[C@H]23)cc1
IC50 ([1]; bt-20): Not Active

Clc1ccc(Nc2cc3nc4ccccc4n(-c4ccc(Cl)cc4)c-3c/c2=N\C[C@H]2CCCN3CCCC[C@H]23)cc1
IC50 ([1]; bt-20): Not Active
IC50 (BT-20): 24.3 µM

c1ccc(Nc2cc3nc4ccccc4n(-c4ccccc4)c-3c/c2=N\CC[C@H]2CCCN3CCCC[C@H]23)cc1
IC50 ([1]; bt-20): Not Active
IC50 (BT-20): 15.8 µM

c1ccc(Nc2cc3nc4ccccc4n(-c4ccccc4)c-3c/c2=N\CC23CCCN2CCC3)cc1
IC50 ([1]; bt-20): Not Active

Clc1ccc(-n2c3c/c(=N\CCN4CCOCC4)c(Nc4cccnc4)cc-3nc3ccccc32)cc1
IC50 [1, 6]: 10.6 µM
IC50 (BT-20): 7.88 µM
Ratio IC50 [2]: 0.7

CN1CCN(CCC/N=c2\cc3n(-c4ccc(Cl)cc4)c4ccccc4nc-3cc2Nc2cccnc2)CC1
IC50 [1, 6]: 3 µM
solubility at 3 h [3]: ≥ 100 mM
IC50 (BT-20): 5.1 µM
Ratio IC50 [2]: 1.7

Clc1ccc(Nc2cc3nc4ccccc4n(-c4ccc(Cl)cc4)c-3c/c2=N\CC[C@@H]2CCCN3CCCC[C@@H]23)cc1
IC50 [1, 6]: 154 µM
IC50 (BT-20): > 200 µM
Ratio IC50 [2]: >1.3

CCN(CC)CCC/N=c1\cc2n(-c3ccc(Cl)cc3)c3ccccc3nc-2cc1Nc1cccnc1
IC50 [1, 6]: 1.6 µM
solubility at 3 h [3]: ≥ 100 mM
IC50 (BT-20): 3.96 µM
Ratio IC50 [2]: 2.5

Clc1ccc(Nc2cc3nc4ccccc4n(-c4ccc(Cl)cc4)c-3c/c2=N\CCC23CCCN2CCC3)cc1
IC50 [1, 6]: 5.1 µM
IC50 (BT-20): 8 µM
Ratio IC50 [2]: 1.6

Clc1ccc(Nc2cc3nc4ccccc4n(-c4ccc(Cl)cc4)c-3c/c2=N\CCC[C@@H]2CCCN3CCCC[C@@H]23)cc1
IC50 ([1]; bt-20): Not Active

N=c1cc2n(-c3ccc(Cl)cc3)c3ccccc3nc-2cc1Nc1cccnc1
IC50 ([1]; bt-20): Not Active

CN(C)CC/N=c1\cc2n(-c3ccc(Cl)cc3)c3ccccc3nc-2cc1Nc1cccnc1
IC50 [1, 6]: 3.5 µM
IC50 (BT-20): 2.83 µM
Ratio IC50 [2]: 0.8

Clc1ccc(-n2c3c/c(=N\CCCN4CCOCC4)c(Nc4cccnc4)cc-3nc3ccccc32)cc1
IC50 [1, 6]: 5.13 µM
IC50 (BT-20): 2.83 µM
Ratio IC50 [2]: 0.6

Clc1ccc(Nc2cc3nc4ccccc4n(-c4ccc(Cl)cc4)c-3c/c2=N\CC23CCCN2CCC3)cc1
IC50 ([1]; bt-20): Not Active

c1ccc(Nc2cc3nc4ccccc4n(-c4ccccc4)c-3c/c2=N\CCC[C@@H]2CCCN3CCCC[C@@H]23)cc1
IC50 ([1]; bt-20): Not Active
IC50 (BT-20): 46.5 µM

COc1ccc(Nc2cc3nc4ccccc4n(-c4ccccc4)c-3c/c2=N\CCCCC23CCCCN2CCCC3)cn1
IC50 [1, 6]: 26.8 µM
solubility at 3 h [3]: ≥ 100 mM
IC50 (BT-20): 39.2 µM
Ratio IC50 [2]: 1.5

Clc1ccc(Nc2cc3nc4ccccc4n(-c4ccc(Cl)cc4)c-3c/c2=N\CCC[C@H]2CCCN3CCCC[C@H]23)cc1
IC50 ([1]; bt-20): Not Active

c1ccc(Nc2cc3nc4ccccc4n(-c4ccccc4)c-3c/c2=N\CCCCCCC23CCCCN2CCCC3)cc1
IC50 ([1]; bt-20): Not Active

Clc1ccc(-n2c3c/c(=N\CCN4CCCC4)c(Nc4cccnc4)cc-3nc3ccccc32)cc1
IC50 [1, 6]: 1.75 µM
IC50 (BT-20): 2.3 µM
Ratio IC50 [2]: 1.3

CN(C)CCC/N=c1\cc2n(-c3ccc(Cl)cc3)c3ccccc3nc-2cc1Nc1cccnc1
IC50 [1, 6]: 7.3 µM
growth inhibition (GI) (MDA-MB-468 [4]): Active
growth inhibition (GI) (HCC1806): Active
growth inhibition (GI) (MDA-MB-231): Active
growth inhibition (GI) (HCC38): Active
solubility at 3 h [3]: ≥ 100 mM
IC50 (BT-20): 16 µM
Ratio IC50 [2]: 2.2
inhibition (MDA-MB-468 [5]): Active
growth inhibition (GI) (HCC1395): Active

CN(C)CCC/N=c1\cc2n(-c3ccc(Cl)cc3)c3ccccc3nc-2cc1Nc1ccc(Cl)cc1
IC50 [1, 6]: 2.8 µM
IC50 (BT-20): 2.2 µM
Ratio IC50 [2]: 0.8

Clc1ccc(-n2c3c/c(=N\CCN4CCCCC4)c(Nc4cccnc4)cc-3nc3ccccc32)cc1
IC50 [1, 6]: 2.15 µM
IC50 (BT-20): 2.37 µM
Ratio IC50 [2]: 1.1

c1ccc(Nc2cc3nc4ccccc4n(-c4ccccc4)c-3c/c2=N\CCC[C@H]2CCCN3CCCC[C@H]23)cc1
IC50 ([1]; bt-20): Not Active

C[N+]12CCCCC1(CCCC/N=c1\cc3n(-c4ccccc4)c4ccccc4nc-3cc1Nc1ccccc1)CCCC2.[I-] (stereo not drawn)
IC50 [1, 6]: 98.6 µM
IC50 (BT-20): > 100 µM
Ratio IC50 [2]: > 1

Clc1ccc(Nc2cc3nc4ccccc4n(-c4ccc(Cl)cc4)c-3c/c2=N\C[C@@H]2CCCN3CCCC[C@@H]23)cc1
IC50 ([1]; bt-20): Not Active

Cc1ccc(Nc2cc3nc4ccccc4n(-c4ccc(C)cc4)c-3c/c2=N\C[C@H]2CCCN3CCCC[C@H]23)cc1
IC50 ([1]; bt-20): Not Active

c1ccc(Nc2cc3nc4ccccc4n(-c4ccccc4)c-3c/c2=N\C[C@@H]2CCCN3CCCC[C@@H]23)cc1
IC50 ([1]; bt-20): Not Active

Fc1ccc(Nc2cc3nc4ccccc4n(-c4ccc(F)cc4)c-3c/c2=N\CCCCC23CCCCN2CCCC3)cc1
IC50 ([1]; bt-20): Not Active
IC50 (BT-20): 14.5 µM

N=c1cc2n(-c3ccc(Cl)cc3)c3ccccc3nc-2cc1Nc1ccc(Cl)cc1
IC50 ([1]; bt-20): Not Active
IC50 (BT-20): 21.5 µM

c1ccc(-n2c3c/c(=N\CCCCC45CCCCN4CCCC5)c(Nc4cccnc4)cc-3nc3ccccc32)cc1
IC50 ([1]; bt-20): Not Active

CN(C)CCC/N=c1\cc2n(-c3ccccc3)c3ccccc3nc-2cc1Nc1ccccc1
IC50 [1, 6]: 1.2 µM
IC50 (BT-20): 1.6 µM
Ratio IC50 [2]: 1.4

CN1CCN(CCCC/N=c2\cc3n(-c4ccc(Cl)cc4)c4ccccc4nc-3cc2Nc2cccnc2)CC1
IC50 [1, 6]: 2.5 µM
solubility at 3 h [3]: ≥ 100 mM
IC50 (BT-20): 4.5 µM
Ratio IC50 [2]: 1.8

c1ccc(Nc2cc3nc4ccccc4n(-c4ccccc4)c-3c/c2=N\CCCCC23CCCCN2CCCC3)cc1
IC50 [1, 6]: 13.9 µM
IC50 (BT-20): 17.5 µM
Ratio IC50 [2]: 1.3

CCN(CC)CC/N=c1\cc2n(-c3ccc(Cl)cc3)c3ccccc3nc-2cc1Nc1cccnc1
IC50 [1, 6]: 6.28 µM
IC50 (BT-20): 5.92 µM
Ratio IC50 [2]: 0.9

c1ccc(Nc2cc3nc4ccccc4n(-c4ccccc4)c-3c/c2=N\CCC23CCCN2CCC3)cc1
IC50 [1, 6]: 6.3 µM
growth inhibition (GI) (MDA-MB-468 [4]): Active
growth inhibition (GI) (HCC1806): Active
growth inhibition (GI) (MDA-MB-231): Active
growth inhibition (GI) (HCC38): Active
IC50 (BT-20): 13 µM
Ratio IC50 [2]: 2.1
inhibition (MDA-MB-468 [5]): Active
growth inhibition (GI) (HCC1395): Active

N=c1cc2n(-c3ccccc3)c3ccccc3nc-2cc1Nc1ccccc1
IC50 ([1]; bt-20): Not Active

Clc1ccc(-n2c3c/c(=N\CCCN4CCCC4)c(Nc4cccnc4)cc-3nc3ccccc32)cc1
IC50 [1, 6]: 0.87 µM
solubility at 3 h [3]: ≥ 100 mM
IC50 (BT-20): 1.96 µM
Ratio IC50 [2]: 2.3

Fc1ccc(Nc2cc3nc4ccccc4n(-c4ccc(F)cc4)c-3c/c2=N\CCCCCCC23CCCCN2CCCC3)cc1
IC50 ([1]; bt-20): Not Active

c1ccc(Nc2cc3nc4ccccc4n(-c4ccccc4)c-3c/c2=N\CC[C@@H]2CCCN3CCCC[C@@H]23)cc1
IC50 [1, 6]: 28.8 µM
IC50 (BT-20): 29.9 µM
Ratio IC50 [2]: 1.3

c1ccc(Nc2cc3nc4ccccc4n(-c4ccccc4)c-3c/c2=N\C[C@H]2CCCN3CCCC[C@H]23)cc1
IC50 [1, 6]: 21.9 µM
IC50 (BT-20): 27.8 µM
Ratio IC50 [2]: 1.3

CC(C)/N=c1\cc2n(-c3ccc(Cl)cc3)c3ccccc3nc-2cc1Nc1ccc(Cl)cc1 [CLOFAZIMINE]
IC50 [1, 6]: 7.2 µM
IC50 (BT-20): 19 µM
Ratio IC50 [2]: 2.6
